Columns and labels:
Caco-2 [1] = test: (§1) Apparent permeability from basolateral to apical side in human Caco2 cells after 30 to 120 mins by HPLC method; format: ADME, cell-based
In short: (§2)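 Caco-2 cells (passage 50–70) grown 21 days on Transwell inserts, used only where TEER >300. Apical buffer pH 6.0, basolateral pH 7.4, 60 min preincubation. Compound dosed from a 20 mM DMSO stock with lucifer yellow on the donor side. Samples analysed by HPLC. Papp = (dQ/dt)/(A·C0) from cumulative sampling. Efflux ratio from B–A and A–B values.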

[2] = test system: Mycobacterium tuberculosis; test: Antimicrobial activity against Mycobacterium tuberculosis H37Rv grown in GAS medium without ferric ammonium citrate at pH 6.6 incubated for 10 to 14 days by broth microdilution method; format: functional
HepG2 = test: Cytotoxicity against human HepG2 cells assessed as reduction in cell viability incubated for 48 hrs by MTT assay; format: cell-based; conditions: hepg2, 48 h
In short: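 HepG2 cells (2.5–5.0 × 10^4 per well) in EMEM with 10% FBS, in triplicate. Final compound concentrations 1–200 μM diluted from 20 mM DMSO stocks. Controls were 1% DMSO and 1% Triton X-100. Incubated 48 h at 37 °C under 5% CO2.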

[3] = Terminal half life in Sprague-Dawley rat at 2.5 mg/kg, iv by LC-MS/MS method; format: ADME, organism-based; conditions: in vivo, read-out: beta t1/2
[4] = AUC (0 to infinity) in Sprague-Dawley rat at 2.5 mg/kg, iv by LC-MS/MS method; format: ADME, organism-based; design: dose 2.5 mg/kg, route intravenous, time infinity; conditions: in vivo
In short: (§3)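 Female Sprague-Dawley rats (250–274 g) with dual jugular/femoral vein catheters, 3 per compound, given a single 2.5 mg/kg bolus into the jugular catheter over 5 s, 3 days after oral dosing. Vehicle was 0.05% sodium carboxymethylcellulose or 25% hydroxypropyl-β-cyclodextrin in water. Femoral blood sampled at 0–480 min into K2EDTA. Plasma analysed by LC–MS/MS with an internal standard. Non-compartmental analysis.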

Rattus norvegicus [5] = test: Oral bioavailability in Sprague-Dawley rat at 25 mg/kg by LC-MS/MS method; format: ADME, organism-based; conditions: in vivo
In short: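 Crossover in the same 3 female Sprague-Dawley rats: 25 mg/kg by oral gavage, then after a 3-day washout 2.5 mg/kg iv bolus. Serial femoral plasma quantified by LC–MS/MS. AUCs by non-compartmental analysis. Absolute bioavailability calculated individually for each rat from its oral and iv data.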

[6] = Inhibition of Mycobacterium tuberculosis MbtA expressed in Escherichia coli using [32P]PPi, ATP and salicylic acid incubated for 20 mins by liquid scintillation counting method; conditions: read-out: Ki(app)
[7] = Clearance in Sprague-Dawley rat at 2.5 mg/kg, iv by LC-MS/MS method; format: ADME, organism-based; conditions: in vivo; in short: as §3
[8] = (§4) AUC (0 to infinity) in Sprague-Dawley rat at 25 mg/kg, po by LC-MS/MS method; format: ADME, organism-based; design: dose 25 mg/kg, time infinity, route oral; conditions: Sprague-Dawley, in vivo
Caco-2 [9] = test: (§5) Apparent permeability from apical to basolateral side in human Caco2 cells after 30 to 120 mins by HPLC method; format: ADME, cell-based; in short: as §2
[10] = (§6) Cmax in Sprague-Dawley rat at 25 mg/kg, po by LC-MS/MS method; format: ADME, organism-based; design: dose 25 mg/kg, route oral; conditions: Sprague-Dawley, in vivo
In short: (§7)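 Female Sprague-Dawley rats (250–274 g), catheterised, 3 per compound, dosed by oral gavage at 25 mg/kg from a 10 mg/mL solution. Femoral-vein blood taken at 0, 15, 30, 45, 60, 120, 240 and 480 min into K2EDTA. Plasma protein-precipitated with an internal standard and quantified by LC–MS/MS against standards in rat plasma. Parameters by non-compartmental analysis.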

Caco-2 [11] = test: (§8) Efflux ratio in human Caco2 cells after 30 to 120 mins by HPLC method; format: ADME, cell-based; in short: as §2
[12] = Ratio of MIC for antimicrobial activity against Mycobacterium tuberculosis H37Rv to KI)app) for inhibition of Mycobacterium tuberculosis MbtA expressed in Escherichia coli
[13] = as §1; format: ADME, cell-based; conditions: caco-2; in short: as §2
Rattus norvegicus [14] = test: as §4; format: ADME, organism-based; design: dose 25 mg/kg, time infinity, route oral; conditions: in vivo, BLD = below limit of detection
[15] = as §5; format: ADME, cell-based; conditions: caco-2; in short: as §2
Rattus norvegicus [16] = test: as §6; format: ADME, organism-based; design: dose 25 mg/kg, route oral; conditions: in vivo, BLD = below limit of detection; in short: as §7
[17] = as §8; format: ADME, cell-based; conditions: caco-2; in short: as §2
Plasma [18] = test: Drug metabolism in Sprague-Dawley rat plasma assessed as 5'-O-[N-(Salicyl)sulfamoyl]adenosine formation at 10 uM; format: ADME, cell-free
Plasma [19] = test: Drug metabolism in Sprague-Dawley rat plasma assessed as 2',3'-O-Di-acetyl-5'-O-[N-(2-hydroxybenzoyl)sulfamoyl]-adenosine formation at 10 uM; format: ADME, cell-free
[20] = Solubility in water; format: physicochemical; conditions: buffer
[21] = Cmax in BALB/c mouse; format: ADME, organism-based; conditions: in vivo
[22] = Stability in pH 1 buffer solutions assessed as compound degradation after 24 hrs at 37 degC; format: physicochemical; conditions: read-out: Drug degradation
In short: (§9)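 Compound held at pH 1 or pH 12 for 24 h at 37 °C, with degradation measured.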

Liver microsome [23] = test: Half life in rat liver microsomes at 1 uM in presence of NADPH by LC-MS/MS method; format: ADME
In short: (§10)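 Liver microsomes (rat, mouse or pooled human, 0.5 mg/mL) in 100 mM potassium phosphate pH 7.4 with 10 mM MgCl2 and 1.0 μM compound. Preincubated, then NADPH added (water for control). Incubated 60 min at 37 °C. Acetonitrile quench, centrifugation, supernatant analysed by LC–MS/MS.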

[24] = AUC in BALB/c mouse; format: ADME, organism-based; conditions: in vivo
Liver microsome [25] = test: Half life in human liver microsomes at 1 uM in presence of NADPH by LC-MS/MS method; format: ADME; in short: as §10
Liver = test: Half life in mouse liver microsomes at 1 uM in presence of NADPH by LC-MS/MS method; format: ADME; in short: as §10
[26] = Stability in pH 12 buffer solutions assessed as compound degradation after 24 hrs at 37 degC; format: physicochemical; conditions: read-out: Drug degradation; in short: as §9
[27] = Ratio of Cmax in Sprague-Dawley rat at 25 mg/kg, po to MIC for antimicrobial activity against Mycobacterium tuberculosis H37Rv; format: ADME, organism-based; conditions: in vivo
In short: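 Female Sprague-Dawley rats (250–274 g, catheterised; 3 per compound) got a 25 mg/kg gavage dose from a 10 mg/mL solution. Plasma drawn 0–480 min was read by LC–MS/MS, and Cmax was taken by non-compartmental analysis. […] Cmax was divided by MIC.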

Row | SMILES | Papp (Caco-2 [1]) [×10⁻⁶ cm/s] | MIC [2] [µM] | CC50 (HepG2) [nM] | half-life [3] [min] | AUC(0-inf) [4] [ng·h/mL] | F (Rattus norvegicus [5]) [%] | Ki [6] [nM] | clearance [7] [mL/min/kg] | AUC(0-inf) [8] [ng·h/mL] | Papp (Caco-2 [9]) [×10⁻⁶ cm/s] | Cmax [10] [ng/mL] | Ratio [12] | other results
1 | CCN(CC)CC.Nc1ncnc2c1ncn2[C@@H]1O[C@H](CNS(=O)(=O)NC(=O)c2ccccc2O)[C@@H](O)[C@H]1F | 1.34 | 0.19 | > 200000 | 32.5 | 17400 | 1.8 | 1.7 | 2.5 | 3130 | 4.2 | 460 | 112 | Ratio (Caco-2 [11]): 0.32
2 | CC(=O)O[C@@H]1[C@H](OC(C)=O)[C@@H](COS(=O)(=O)NC(=O)c2ccccc2O)O[C@H]1n1cnc2c(N)ncnc21.CCN(CC)CC | – | – | – | – | – | – | – | – | – | – | – | – | Papp B→A [13]: 0.97 ×10⁻⁶ cm/s; AUC (Rattus norvegicus [14]): BLD; Papp A→B [15]: 0.62 ×10⁻⁶ cm/s; Cmax (Rattus norvegicus [16]): BLD; efflux ratio [17]: 1.55
3 | CC(=O)Oc1ccccc1C(=O)NS(=O)(=O)OC[C@H]1O[C@@H](n2cnc3c(N)ncnc32)[C@H](OC(C)=O)[C@@H]1OC(C)=O.CCN(CC)CC | – | – | – | – | – | – | – | – | 48.3 | – | 30 | – | Drug metabolism (Plasma [18]): metabolite_detected; Drug metabolism (Plasma [19]): metabolite_detected
4 | CCN(CC)CC.Nc1ccc(C(=O)NS(=O)(=O)NC[C@H]2O[C@@H](n3cnc4c(N)ncnc43)[C@H](O)[C@@H]2O)c(O)c1 | – | 3.12 | > 200000 | 10.6 | 1050 | 3.7 | 8.9 | 46.3 | 280 | – | 90 | 351 | –
5 | CCN(CC)CC.O=C(NS(=O)(=O)NC[C@H]1O[C@@H](n2cnc3c(NC4CC4)ncnc32)[C@H](O)[C@@H]1O)c1ccccc1O | – | 0.098 | – | 15.1 | 3480 | 1 | 1.5 | 9.6 | 302 | – | 140 | 65 | –
6 | CCN(CC)CC.O=C(NS(=O)(=O)NC[C@H]1O[C@@H](n2cnc3c(NC4CC4)nc(-c4ccccc4)nc32)[C@H](O)[C@@H]1O)c1ccccc1O | 1.8 | 6.25 | – | 15.5 | 3070 | 0.3 | 0.76 | 13.6 | 66.7 | 0.52 | 100 | 8224 | Ratio (Caco-2 [11]): 3.45
7 | CCN(CC)CC.Nc1nc(-c2ccccc2)nc2c1ncn2[C@@H]1O[C@H](CNS(=O)(=O)NC(=O)c2ccccc2O)[C@@H](O)[C@H]1F | – | 1.56 | > 200000 | 121 | 33000 | 0.8 | 1.6 | 1.3 | 2330 | – | 500 | 975 | –
8 | CCN(CC)CC.Nc1ncnc2c1ncn2[C@@H]1O[C@H](CNS(=O)(=O)NC(=O)c2ccccc2O)C[C@H]1F | – | 0.78 | – | 62 | 16000 | 2 | 3 | 2.6 | 3300 | – | 560 | 260 | –
9 | CCN(CC)CC.Nc1ncnc2c1ncn2[C@@H]1O[C@H](COS(=O)(=O)NC(=O)c2ccccc2O)[C@@H](O)[C@H]1O | 0.96 | 0.39 | > 200000 | 11 | 8650 | 1.3 | – | 4.9 | 1100 | 1.23 | 400 | – | solubility [20]: > 50 mg/mL; Cmax [21]: 1200 ng/mL; degraded at 24 h [22]: < 5%; t1/2 (Liver microsome [23]): > 30 min; AUC [24]: 977 ng·h/mL; t1/2 (Liver microsome [25]): > 30 min; t1/2 (Liver): > 30 min; Ratio (Caco-2 [11]): 0.78; degraded at 24 h [26]: < 5%
10 | CCN(CC)CC.Nc1ncnc2c1ncn2[C@@H]1O[C@H](CNS(=O)(=O)NC(=O)c2ccccc2O)[C@@H](O)[C@H]1O | 0.86 | 0.19 | > 200000 | 10.6 | 5070 | 3.5 | 3.7 | 8.4 | – | 1.23 | 700 | 51 | Ratio [27]: 7
11 | NNC(=O)c1ccncc1 [ISONIAZID] | – | – | – | – | – | 65 | – | – | – | – | 13500 | – | –

From ChEMBL document CHEMBL3588789, “Synthesis and Pharmacokinetic Evaluation of Siderophore Biosynthesis Inhibitors for Mycobacterium tuberculosis” (J Med Chem, 2015)
